PubChem BioAssay
Activity calls are given as the source filed them. Unless noted, no rule for the calls is given here.

Columns and labels:
[1] = molecular target: Pantothenate synthetase (Mycobacterium tuberculosis (strain ATCC 25618 / H37Rv)) (UniProt P9WIL5); assay: Recombinant Mtb pantothenate synthetase (PanC) inhibitors, coupled enzyme, confirmatory (AID 375); details: coupled enzyme assay; at 10 µM, stronger effect = higher value;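 also: 0% = full reaction with vehicle and 100% = no enzyme background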
[2] = reducers of endogenous Her2 protein level, primary screen, SKBR3 breast tumor cells, AlphaScreen, ATP viability (AID 461;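 active = Her2 level under about 52% in both replicate screens, with viability over 70% of control, limit read from the data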;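 as to Her2 level: lower value means less Her2 protein in the cells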;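 as to viability: percent of carrier control wells set as 100% viability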); details: 18-24 h, measured here: SKBR3 viability, ATP luminescence, at 10 µM
[3] = molecular target: Receptor tyrosine-protein kinase erbB-2 (Homo sapiens) (UniProt P04626); assay: as above; details: 18-24 h, at 10 µM, stronger effect = lower value
[4] = SK-BR-3 cell growth inhibitors, pilot screen, 24 h, human (AID 572;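 active = viability at or below 10% of carrier control in both of two separate runs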;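 also: compound exposure lasted between 18 and 24 h rather than exactly 24 h; 100% = carrier-treated control wells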); details: SK-BR-3 viability, CellTiter-Glo luminescence, at 10 µM, stronger effect = lower value
[5] = HUVEC growth inhibition – cell-based, human, primary screen (AID 575;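 active = viability at or below 30% in both replicate assays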;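 also: 100% = median of untreated cell wells with 0.1% DMSO on each plate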); details: HUVEC proliferation, CellTiter-Glo luminescence, 72 h; at 10 µM; stronger effect = lower value
Outline: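 Test system: primary human umbilical vein endothelial cells. Quantity: 1250 cells/well. Compound: single 10 µM dose, 0.1% DMSO, from 5x medium stock. Timing: 72 h treatment at 37 °C. Detection: ATP-based CellTiter-Glo luminescent read. Benchmarks: vehicle and MePR control wells. Format: 384-well plates coated with collagen.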

[6] = growth inhibitors of H69AR lung tumor, primary screen, human, duplicate replicates (AID 580;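 active = viability at or under a set limit in both replicates, limit being median viability minus 3 SD, cut at about 48% in these data, passing the limit was not always enough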;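 also: 100% = mean luminescence of untreated wells and 0% = no signal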); details: H69AR lung tumor cells viability, ATP luminescence, 72 h; at 10 µM; stronger effect = lower value
[7] = reversal of MRP1-mediated doxorubicin resistance, pilot screen, H69AR cells, doxorubicin co-treatment (AID 601;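 active = viability loss from added drug above about 55%, and viability with drug at most 40%, in both replicates, limit read from the data, passing the limit was not always enough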); details: CellTiter-Glo, 72 h, at 10 µM; for differential viability (reversal): stronger effect = higher value
[8] = 384-well plate pilot, post-Golgi transport modulator project, inhibition of yeast transport mutant growth (AID 636; in the data active = inhibition above about 31%); details: absorbance 615 nm, about 18 h, stronger effect = higher value
[9] = growth suppression of yeast trafficking mutant, preliminary HTS, modulators of trafficking downstream of Golgi apparatus project, 1536-format plate, OD 615 nm (AID 637; in the data active = inhibition above about 30%); details: yeast transport mutant growth, absorbance 615 nm, 18 h; stronger effect = higher value
[10] = H69AR cells + 2 uM doxorubicin, measured here: viability with 2 uM doxorubicin, stronger effect = lower value
[11] = H69AR cells, compound alone cytotoxicity

Sequence of Pantothenate synthetase (Mycobacterium tuberculosis (strain ATCC 25618 / H37Rv)) (P9WIL5 whole entry, looked up): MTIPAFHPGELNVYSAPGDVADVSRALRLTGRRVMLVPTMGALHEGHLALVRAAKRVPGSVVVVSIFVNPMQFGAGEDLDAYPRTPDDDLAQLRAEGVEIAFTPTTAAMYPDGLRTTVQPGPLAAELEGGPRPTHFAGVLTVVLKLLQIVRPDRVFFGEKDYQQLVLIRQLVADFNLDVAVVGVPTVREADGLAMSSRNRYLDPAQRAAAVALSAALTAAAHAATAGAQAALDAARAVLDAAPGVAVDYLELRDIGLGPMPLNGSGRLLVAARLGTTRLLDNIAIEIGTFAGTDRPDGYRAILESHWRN
Sequence of Receptor tyrosine-protein kinase erbB-2 (Homo sapiens) (P04626 whole entry, looked up): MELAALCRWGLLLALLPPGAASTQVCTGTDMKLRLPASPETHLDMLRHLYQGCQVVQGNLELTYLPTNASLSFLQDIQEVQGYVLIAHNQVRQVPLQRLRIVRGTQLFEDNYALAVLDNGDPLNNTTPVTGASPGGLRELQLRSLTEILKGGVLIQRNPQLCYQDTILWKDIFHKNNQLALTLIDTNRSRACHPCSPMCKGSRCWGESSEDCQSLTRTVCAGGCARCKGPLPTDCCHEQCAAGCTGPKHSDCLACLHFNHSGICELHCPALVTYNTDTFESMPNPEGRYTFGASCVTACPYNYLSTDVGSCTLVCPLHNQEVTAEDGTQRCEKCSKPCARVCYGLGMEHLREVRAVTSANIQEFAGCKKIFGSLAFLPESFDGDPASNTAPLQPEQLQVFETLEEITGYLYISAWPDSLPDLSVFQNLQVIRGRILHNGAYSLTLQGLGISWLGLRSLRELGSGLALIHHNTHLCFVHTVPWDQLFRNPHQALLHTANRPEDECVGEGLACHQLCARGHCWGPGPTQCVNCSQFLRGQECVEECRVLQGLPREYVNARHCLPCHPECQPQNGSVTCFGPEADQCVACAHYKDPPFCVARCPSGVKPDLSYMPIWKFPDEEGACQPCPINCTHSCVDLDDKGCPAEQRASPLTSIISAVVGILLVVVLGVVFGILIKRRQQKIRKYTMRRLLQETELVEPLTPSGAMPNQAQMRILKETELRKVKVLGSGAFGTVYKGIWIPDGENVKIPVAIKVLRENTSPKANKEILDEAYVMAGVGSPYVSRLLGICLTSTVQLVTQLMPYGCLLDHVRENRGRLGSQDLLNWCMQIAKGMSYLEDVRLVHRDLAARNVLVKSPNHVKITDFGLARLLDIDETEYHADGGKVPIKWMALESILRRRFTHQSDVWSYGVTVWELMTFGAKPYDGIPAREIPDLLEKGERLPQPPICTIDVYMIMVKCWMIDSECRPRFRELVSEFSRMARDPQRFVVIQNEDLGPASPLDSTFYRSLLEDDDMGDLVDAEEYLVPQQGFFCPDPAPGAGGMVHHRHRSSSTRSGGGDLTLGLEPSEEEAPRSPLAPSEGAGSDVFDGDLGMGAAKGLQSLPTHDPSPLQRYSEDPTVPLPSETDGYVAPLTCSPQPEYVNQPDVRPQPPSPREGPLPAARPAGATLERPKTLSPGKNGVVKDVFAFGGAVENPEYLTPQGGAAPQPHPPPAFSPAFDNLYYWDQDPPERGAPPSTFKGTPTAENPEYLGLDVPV

| SMILES | inhibition [1] | viability [2] | Her2 level [3] | viability [4] | viability [5] | viability [6] | differential viability (reversal) ([7]; H69AR cells + 2 uM doxorubicin) | viability [7, 10] | viability [7, 11] | inhibition [8] | inhibition [9] |
| --- | --- | --- | --- | --- | --- | --- | --- | --- | --- | --- | --- |
| O=C(c1ccc2nc3ccc(Cl)cc3c(=O)n2c1)N1CCC2(CC1)OCCO2 | 12% (inactive) | 97.5% | 91.5% (inactive) | 97.5% (inactive) | 98% (inactive) | 96.7% (inactive) | 1.37% (inactive) | 95.4% | 96.7% | -3.87% (inactive) | 1.94% (inactive) |
| CCOC(=O)C1CCCCC12C(C#N)=C(N)Oc1n[nH]c(C)c12 (configuration not stated) | 0% (inactive) | 91.5% | 94.5% (inactive) | 91.5% (inactive) | 96% (inactive) | 93.3% (inactive) | -6.3% (inactive) | 99.6% | 93.3% | 0.66% (inactive) | 25.1% (inactive) |
| CC(=NCCCO)c1c(O)n(Cc2ccccc2)c(=O)[nH]c1=O | 0% (inactive) | 95% | 94% (inactive) | 95% (inactive) | 98.6% (inactive) | 94.4% (inactive) | 4.15% (inactive) | 90.2% | 94.4% | -4.61% (inactive) | 3.67% (inactive) |
| CC(C)CC12CN3CCN(CC(C3)/C1=N/O)C2 | 0% (inactive) | 107% | 101% (inactive) | 107% (inactive) | 108% (inactive) | 96.4% (inactive) | 8.57% (inactive) | 87.8% | 96.4% | -5.54% (inactive) | -0.98% (inactive) |
| Nc1ccc(C2(c3ccc(N)cc3)CN3CCC2CC3)cc1 | 0% (inactive) | 120% | 88% (inactive) | 120% (inactive) | 85.5% (inactive) | 106% (inactive) | 6.37% (inactive) | 100% | 106% | -5.75% (inactive) | 0% (inactive) |
| CC(C)=CCSc1nnc([C@@H](N)Cc2c[nH]c3ccccc23)o1 | 7% (inactive) | 102% | 110% (inactive) | 102% (inactive) | 75.4% (inactive) | 94% (inactive) | 2.83% (inactive) | 91.2% | 94% | -0.27% (inactive) | -8.39% (inactive) |
| CC1=C(C(=O)N2CCC3(CC2)OCCO3)C2(CCC(C)CC2)OC1=O (configuration not stated) | 0% (inactive) | 92.5% | 102% (inactive) | 92.5% (inactive) | 101% (inactive) | 98.4% (inactive) | -4.92% (inactive) | 103% | 98.4% | -0.77% (inactive) | 0.17% (inactive) |
| Cn1c(=O)cc(SCC(=O)N2CCC3(CC2)OCCO3)c2ccc(Cl)cc21 | 9% (inactive) | 116% | 94.5% (inactive) | 116% (inactive) | 87.6% (inactive) | 79.1% (inactive) | 8.79% (inactive) | 70.3% | 79.1% | -3.03% (inactive) | 1.77% (inactive) |
| COCCOC(=O)C1=C(N)Oc2c(c(=O)oc3ccccc23)C1c1ccncc1 (configuration not stated) | 10% (inactive) | 122% | 72% (inactive) | 122% (inactive) | 98.5% (inactive) | 92% (inactive) | 4.34% (inactive) | 87.7% | 92% | -2.76% (inactive) | -2.22% (inactive) |
| CN1C(=O)N(C)C(=O)C2(Cc3ccccc3N3CCOCC32)C1=O (configuration not stated) | 0% (inactive) | 104% | 88% (inactive) | 104% (inactive) | 94.8% (inactive) | 102% (inactive) | 8.12% (inactive) | 94% | 102% | -6.8% (inactive) | -2.86% (inactive) |
| COc1ccc(OC)c([C@@H](O)[C@H](C)NC(C)(C)C)c1 | 6% (inactive) | 100% | 120% (inactive) | 100% (inactive) | 92.3% (inactive) | 97.5% (inactive) | -0.98% (inactive) | 98.5% | 97.5% | – | – |
| CCN1CCN(c2ncnc3ccc(Br)cc23)CC1 | 0% (inactive) | 100% | 110% (inactive) | 100% (inactive) | 59.2% (inactive) | 91.2% (inactive) | -8.96% (inactive) | 100% | 91.2% | -0.79% (inactive) | 5.25% (inactive) |
| CCCCn1c(O)c(C(C)=NCCc2ccccc2)c(=O)[nH]c1=O | 0% (inactive) | 88.5% | 89.5% (inactive) | 88.5% (inactive) | 95.6% (inactive) | 100% (inactive) | 4.16% (inactive) | 95.9% | 100% | -0.26% (inactive) | 9.51% (inactive) |
| O=C(NCc1ccccn1)c1ccccc1Cl | 0% (inactive) | 91.5% | 76.5% (inactive) | 91.5% (inactive) | 91.2% (inactive) | 98% (inactive) | 16.5% (inactive) | 81.5% | 98% | -7.95% (inactive) | 0.63% (inactive) |
